# Assay results reported in ChEMBL document CHEMBL1649483, “Molecular analysis of the gyrA and gyrB quinolone resistance-determining regions of fluoroquinolone-resistant Clostridium difficile mutants selected in vitro” (2009).
# Key:
# Format in all cases: functional
# Clostridioides difficile [1] = assay: Antimicrobial activity against Clostridium difficile C253c selected after 2 ug/ml of moxifloxacin by Etest method
# Clostridioides difficile [2] = assay: Antimicrobial activity against Clostridium difficile CD25 expressing tcdA, tcdB gene and GyrB Ser416Ala mutant gene by Etest method
# Clostridioides difficile [3] = assay: Antimicrobial activity against Clostridium difficile A422 expressing tcdA and tcdB gene by Etest method
# Summary of the method: (§1)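 Parent clinical or nontoxigenic isolate tested for gatifloxacin susceptibility by Etest, run per the manufacturer's instructions; a fluoroquinolone breakpoint of 8 μg/ml was applied.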
# Clostridioides difficile [4] = assay: Antimicrobial activity against Clostridium difficile BI2 by Etest method; summary of the method: as §1
# Clostridioides difficile [5] = assay: Antimicrobial activity against Clostridium difficile C253g harboring GyrA Ala118Ser mutant gene selected after 8 ug/ml of moxifloxacin by Etest method
# Clostridioides difficile [6] = assay: Antimicrobial activity against Clostridium difficile A422h harboring GyrA Asp81Asn mutant gene selected after 8 ug/ml of moxifloxacin by Etest method
# Summary of the method: (§2)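 Stable in vitro-selected mutant tested for gatifloxacin susceptibility by Etest, per the manufacturer's instructions, with an 8 μg/ml breakpoint. For selection, the parent was grown in antibiotic-free brain heart infusion (BHI) for 24 h at 35°C under anaerobic conditions. […] Later steps used double the MIC. Stability was confirmed by three subcultures.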
# Clostridioides difficile [7] = assay: Antimicrobial activity against Clostridium difficile C253b selected after 2 ug/ml of moxifloxacin by Etest method
# Clostridioides difficile [8] = assay: Antimicrobial activity against Clostridium difficile CD5 1-g harboring GyrA Ala92Glu and GyrB Ser416Ala mutant genes selected after 8 ug/ml of moxifloxacin by Etest method
# Clostridioides difficile [9] = assay: Antimicrobial activity against Clostridium difficile 630e selected after 4 ug/ml of moxifloxacin by Etest method; summary of the method: as §2
# Clostridioides difficile [10] = assay: Antimicrobial activity against Clostridium difficile CD5i harboring GyrA Ala92Glu and GyrB Ser416Ala mutant genes selected after 8 ug/ml of moxifloxacin by Etest method
# Clostridioides difficile [11] = assay: Antimicrobial activity against Clostridium difficile 630g harboring GyrB […] mutant gene selected after 8 ug/ml of moxifloxacin by Etest method; summary of the method: as §2
# Clostridioides difficile [12] = assay: Antimicrobial activity against Clostridium difficile CD5 2-g harboring GyrA Ala118Ser, Thr82Ala and GyrB Ser416Ala mutant genes selected after 8 ug/ml of moxifloxacin by Etest method
# Clostridioides difficile [13] = assay: Antimicrobial activity against Clostridium difficile C253e selected after 4 ug/ml of moxifloxacin by Etest method
# Clostridioides difficile [14] = assay: Antimicrobial activity against Clostridium difficile C253a selected after 2 ug/ml of moxifloxacin by Etest method
# Clostridioides difficile [15] = assay: Antimicrobial activity against Clostridium difficile A422C selected after 4 ug/ml of levofloxacin by Etest method; summary of the method: as §2
# Clostridioides difficile [16] = assay: Antimicrobial activity against Clostridium difficile 630i harboring GyrB […] mutant gene selected after 8 ug/ml of moxifloxacin by Etest method; summary of the method: as §2
# Clostridioides difficile [17] = assay: Antimicrobial activity against Clostridium difficile CD5B harboring GyrB Ser416Ala mutant gene selected after 4 ug/ml of levofloxacin by Etest method
# Clostridioides difficile [18] = assay: Antimicrobial activity against Clostridium difficile BI2A selected after 4 ug/ml of levofloxacin by Etest method; summary of the method: as §2
# Clostridioides difficile [19] = assay: Antimicrobial activity against Clostridium difficile A422I harboring GyrA Thr82Ile and GyrB Leu451Phe mutant genes selected after 8 ug/ml of levofloxacin by Etest method; summary of the method: as §2
# Clostridioides difficile [20] = assay: Antimicrobial activity against Clostridium difficile C253C selected after 4 ug/ml of levofloxacin by Etest method
# Clostridioides difficile [21] = assay: Antimicrobial activity against Clostridium difficile A422F harboring GyrB Leu451Phe mutant gene selected after 8 ug/ml of levofloxacin by Etest method; summary of the method: as §2
# Clostridioides difficile [22] = assay: Antimicrobial activity against Clostridium difficile 630i harboring GyrB […] mutant gene selected after 8 ug/ml of moxifloxacin by agar dilution method
# Clostridioides difficile [23] = assay: Antimicrobial activity against Clostridium difficile C253f selected after 4 ug/ml of moxifloxacin by agar dilution method
# Clostridioides difficile [24] = assay: Antimicrobial activity against Clostridium difficile C253g harboring GyrA Ala118Ser mutant gene selected after 8 ug/ml of moxifloxacin by agar dilution method
# Clostridioides difficile [25] = assay: Antimicrobial activity against Clostridium difficile BI2b harboring GyrB Arg447Lys mutant gene selected after 2 ug/ml of moxifloxacin by agar dilution method
# Clostridioides difficile [26] = assay: Antimicrobial activity against Clostridium difficile A422b selected after 2 ug/ml of moxifloxacin by agar dilution method
# Clostridioides difficile [27] = assay: Antimicrobial activity against Clostridium difficile CD5F harboring GyrB Ser416Ala mutant gene selected after 8 ug/ml of levofloxacin by agar dilution method
# Clostridioides difficile [28] = assay: Antimicrobial activity against Clostridium difficile CD5i harboring GyrA Ala92Glu and GyrB Ser416Ala mutant genes selected after 8 ug/ml of moxifloxacin by agar dilution method
# Clostridioides difficile [29] = assay: Antimicrobial activity against Clostridium difficile A422F harboring GyrB Leu451Phe mutant gene selected after 8 ug/ml of levofloxacin by agar dilution method
# Clostridioides difficile [30] = assay: Antimicrobial activity against Clostridium difficile BI2f harboring GyrB Arg447Lys and Asp426Asn mutant gene selected after 32 ug/ml of moxifloxacin by agar dilution method
# Clostridioides difficile [31] = assay: Antimicrobial activity against Clostridium difficile 630F harboring GyrA Ala118Val mutant gene selected after 8 ug/ml of levofloxacin by agar dilution method
# Clostridioides difficile [32] = assay: Antimicrobial activity against Clostridium difficile CD5f harboring GyrB Ser416Ala mutant gene selected after 4 ug/ml of moxifloxacin by agar dilution method
# Clostridioides difficile [33] = assay: Antimicrobial activity against Clostridium difficile C253h harboring GyrA Ala118Ser mutant gene selected after 8 ug/ml of moxifloxacin by agar dilution method
# Clostridioides difficile [34] = assay: Antimicrobial activity against Clostridium difficile 630b selected after 2 ug/ml of moxifloxacin by agar dilution method
# Clostridioides difficile [35] = assay: Antimicrobial activity against Clostridium difficile A422a selected after 2 ug/ml of moxifloxacin by agar dilution method
# Clostridioides difficile [36] = assay: Antimicrobial activity against Clostridium difficile CD5C harboring GyrB Ser416Ala mutant gene selected after 4 ug/ml of levofloxacin by agar dilution method
# Clostridioides difficile [37] = assay: Antimicrobial activity against Clostridium difficile A422A selected after 4 ug/ml of levofloxacin by agar dilution method
# Clostridioides difficile [38] = assay: Antimicrobial activity against Clostridium difficile 630d selected after 4 ug/ml of moxifloxacin by agar dilution method
# Clostridioides difficile [39] = assay: Antimicrobial activity against Clostridium difficile 630h harboring GyrB […] mutant gene selected after 8 ug/ml of moxifloxacin by agar dilution method
# Clostridioides difficile [40] = assay: Antimicrobial activity against Clostridium difficile A422 expressing tcdA and tcdB gene by agar dilution method
# Clostridioides difficile [41] = assay: Antimicrobial activity against Clostridium difficile 630C selected after 4 ug/ml of levofloxacin by agar dilution method
# Clostridioides difficile [42] = assay: Antimicrobial activity against Clostridium difficile A422E harboring GyrB Leu451Phe mutant gene selected after 8 ug/ml of levofloxacin by agar dilution method
structure (smiles),measurement,setting,value
COc1c(N2CCNC(C)C2)c(F)cc2c(=O)c(C(=O)O)cn(C3CC3)c12 (configuration not stated) [GATIFLOXACIN],MIC,Clostridioides difficile [1],1 µg/mL
same,MIC,Clostridioides difficile [2],0.5 µg/mL
same,MIC,Clostridioides difficile [3],0.75 µg/mL
same,MIC,Clostridioides difficile [4],0.75 µg/mL
same,MIC,Clostridioides difficile [5],8 µg/mL
same,MIC,Clostridioides difficile [6],≥ 32 µg/mL
same,MIC,Clostridioides difficile [7],1 µg/mL
same,MIC,Clostridioides difficile [8],3 µg/mL
same,MIC,Clostridioides difficile [9],2 µg/mL
same,MIC,Clostridioides difficile [10],3 µg/mL
same,MIC,Clostridioides difficile [11],≥ 32 µg/mL
same,MIC,Clostridioides difficile [12],16 µg/mL
same,MIC,Clostridioides difficile [13],1 µg/mL
same,MIC,Clostridioides difficile [14],1 µg/mL
same,MIC,Clostridioides difficile [15],1 µg/mL
same,MIC,Clostridioides difficile [16],≥ 32 µg/mL
same,MIC,Clostridioides difficile [17],0.5 µg/mL
same,MIC,Clostridioides difficile [18],2 µg/mL
same,MIC,Clostridioides difficile [19],≥ 32 µg/mL
same,MIC,Clostridioides difficile [20],0.5 µg/mL
same,MIC,Clostridioides difficile [21],2 µg/mL
C[C@H]1COc2c(N3CCN(C)CC3)c(F)cc3c(=O)c(C(=O)O)cn1c23.C[C@H]1COc2c(N3CCN(C)CC3)c(F)cc3c(=O)c(C(=O)O)cn1c23.O [LEVOFLOXACIN],MIC,Clostridioides difficile [22],64 µg/mL
same,MIC,Clostridioides difficile [23],4 µg/mL
same,MIC,Clostridioides difficile [24],64 µg/mL
same,MIC,Clostridioides difficile [25],8 µg/mL
same,MIC,Clostridioides difficile [26],4 µg/mL
same,MIC,Clostridioides difficile [27],2 µg/mL
same,MIC,Clostridioides difficile [28],16 µg/mL
same,MIC,Clostridioides difficile [29],2 µg/mL
same,MIC,Clostridioides difficile [30],64 µg/mL
same,MIC,Clostridioides difficile [31],8 µg/mL
same,MIC,Clostridioides difficile [32],2 µg/mL
same,MIC,Clostridioides difficile [33],64 µg/mL
same,MIC,Clostridioides difficile [34],4 µg/mL
same,MIC,Clostridioides difficile [35],4 µg/mL
same,MIC,Clostridioides difficile [36],1 µg/mL
same,MIC,Clostridioides difficile [37],1 µg/mL
same,MIC,Clostridioides difficile [38],4 µg/mL
same,MIC,Clostridioides difficile [39],64 µg/mL
same,MIC,Clostridioides difficile [40],2 µg/mL
same,MIC,Clostridioides difficile [41],1 µg/mL
same,MIC,Clostridioides difficile [42],2 µg/mL
